Measured values as given in PMC7655718 (The Journal of antibiotics, 2020).
≈ marks a conversion by molar mass, not a printed value. Read-outs that look alike come from different tables or passages of the source.

Legend:
[1] = system: S. aureus ATCC 25923 (Sa23); experiment: MIC, microdilution with resazurin; type: cell-based; details: Staphylococcus aureus, ATCC25923, read-out: MIC Sa23
Summary of the method: (§1)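 Compounds dissolved in DMSO at 2 mg/mL. Overnight blood-agar colonies were suspended in PBS to 0.5 McFarland, then diluted in Mueller Hinton broth to about 1x10^6 cfu/mL with resazurin (1:1000 of 0.1% w/v stock). Twofold DMSO dilutions were added 1:40, giving 50 to 0.4 μg/mL at 2.5% DMSO. Incubation was 35 °C for 16-20 h. Blue/non-turbid wells counted as inhibited, pink/turbid as grown.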

[2] = system: S. aureus ATCC 33591 (Sa91); experiment: MIC, microdilution with resazurin; type: cell-based; details: Staphylococcus aureus, ATCC33591, read-out: MIC Sa91
Summary of the method: as §1

[3] = system: S. aureus ATCC 33592 (Sa92); experiment: MIC, microdilution with resazurin; type: cell-based; details: Staphylococcus aureus, ATCC33592, read-out: MIC Sa92
Summary of the method: as §1

[4] = system: S. aureus ATCC 700699 (Sa99); experiment: MIC, microdilution with resazurin; type: cell-based; details: Staphylococcus aureus, ATCC700699, read-out: MIC Sa99
Summary of the method: as §1

[5] = system: S. aureus BAA-2312 (Sa12); experiment: MIC, microdilution with resazurin; type: cell-based; details: Staphylococcus aureus, BAA2312, read-out: MIC Sa12
Summary of the method: as §1

[6] = system: S. epidermidis 700296 (Se); experiment: MIC, microdilution with resazurin; type: cell-based; details: Staphylococcus epidermidis, read-out: MIC Se
Summary of the method: as §1

[7] = system: B. subtilis ATCC 6623 (Bs); experiment: MIC, microdilution with resazurin; type: cell-based, Bacillus subtilis; details: Bacillus subtilis, ATCC6623, read-out: MIC Bs
[8] = system: A. baumannii ATCC 747 (Ab47); experiment: MIC, microdilution with resazurin; type: cell-based, Acinetobacter baumannii; details: Acinetobacter baumannii, ATCC747, read-out: MIC Ab47
Summary of the method: as §1

[9] = system: A. baumannii ATCC 19606 (type strain, Ab06); experiment: MIC and MBC; type: cell-based, Acinetobacter baumannii; details: Acinetobacter baumannii
Summary of the method: as §1

[10] = system: A. baumannii ATCC 19606 (Ab06); experiment: BacLight membrane permeability assay; type: cell-based, Acinetobacter baumannii; details: Ab06, versus positive control colistin at comparable MIC
[11] = system: S. aureus ATCC 33599 (MRSA); experiment: BacLight membrane permeability assay; type: cell-based, Staphylococcus aureus; details: versus positive control vancomycin
[12] = system: tested Gram-positive bacterial strains; experiment: MIC, text summary over tested Gram-positive strains; type: cell-based
[13] = system: tested A. baumannii strains; experiment: MIC, text summary over A. baumannii strains; type: cell-based, Acinetobacter baumannii
Summary of the method: as §1

## O=C(O)c1ccc(-n2cc(/C=N/Nc3ccc(F)c(Cl)c3)c(-c3ccc4ccccc4c3)n2)cc1 [Compound 22]
[1]
  MIC: 3.12 µg/mL (≈ 6.44 µM)
[2]
  MIC: 6.25 µg/mL (≈ 12.9 µM)
[3]
  MIC: 1.56 µg/mL (≈ 3.22 µM)
[4]
  MIC: 0.78 µg/mL (≈ 1.61 µM)
[5]
  MIC: 3.12 µg/mL (≈ 6.44 µM)
[6]
  MIC: 3.12 µg/mL (≈ 6.44 µM)
[7]
  MIC: 6.25 µg/mL (≈ 12.9 µM)
[8]
  MIC: 12.5 µg/mL (≈ 25.8 µM)
[9]; ATCC19606
  MBC: 50 µg/mL (≈ 103 µM)
  MIC: 6.25 µg/mL (≈ 12.9 µM)
[9]; ATCC19606, read-out: MIC Ab06
  MIC: 6.25 µg/mL (≈ 12.9 µM)
[10]
  membrane disrupting ability, PI/SYTO-9 ratio: better membrane disrupting ability
[11]
  membrane disruption activity, PI/SYTO-9 ratio: more potent membrane disruption activity than vancomycin
[12]
  antimicrobial activity against the tested strains: potent inhibitors of tested Gram-positive strains
[13]
  activity against A. baumannii strains: moderate growth inhibitor
